We go through 4 molecules from article PMC3999706 (Biochemistry, 2013).

The subject of assay [1] is Fe(II) Vc H-NOX. Kind of assay: Stopped-flow kinetics and affinity of gaseous ligand binding to Fe. Set-up: species or system Vibrio cholerae. The note with it: for koff / Kd: Fe(II) Vc H-NOX, NO: 6c complex; for koff: displacement method; for Kd: calculated from kon and koff; for koff of 5c Vc H-NOX-NO complex, fast phase / koff of 5c Vc H-NOX-NO complex, slow phase: displacement with CO/dithionite.

The target of assay [2] is sGC. The note with it: 6c complex, ref [5], cited from earlier work.
The target in assay [3] is Ferrous Ns H-NOX. The settings on record: ref [5], cited from earlier work.
Assay [4] concerns the target Fe(III) Vc H-NOX (Vibrio cholerae, UniProt Q9KLM3). Description: biochemical. It is filed as binding.
Assay [5] deals with Fe(II) Vc H-NOX. Description: Autoxidation of Fe. It is filed as biochemical, Vibrio cholerae. The essentials:
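Recombinant Vc H-NOX was expressed in E. coli Rosetta 2(DE3)pLysS (heme and δ-aminolevulinic acid supplemented, IPTG, 48 h at 20 °C) and purified on TALON resin. The anaerobic Fe(II) protein was mixed with O2 by stopped-flow in 20 mM HEPES pH 7.3, 50 mM NaCl, 10% glycerol. Spectral changes were followed by diode-array over 65.5 s, and kobs was taken from single-exponential fits under pseudo-first-order conditions.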

In assay [6] the test system is Fe(II) Ns H-NOX. The settings on record: ref [14]; cited from earlier work.
The mark [7] stands for this setting: estimated by computer simulation of A420 time courses.

Values joined by “and” are separate entries in the source; they are usually repeats but may differ in a detail not shown here. Identical values can stand only once. Like-named read-outs stand apart in the source and are kept apart here.

As for `[C-]#[O+]` [CO, Carbon monoxide], in assay [1] (24 °C), the koff (usually a measure of how fast the partners let go of each other) is 0.85 s⁻¹. Further, the Kd (commonly the equilibrium constant for the complex coming apart) in assay [1] was 0.77 µM; in assay [2] (read-out: affinity of CO for sGC (KD)), 260 µM; in assay [3] (read-out: KD(CO) of ferrous Ns H-NOX), 1.4 µM.
For `c1c[nH]cn1` [Im, imidazole], the affinity in assay [4], expressed as Kd, was 4200 µM.
On to `O=O` [O2], for which the “second order reaction rate constant (slope of kobs versus [O2])” value in assay [5] (3 μM Fe(II) Vc H-NOX, 100-600 μM O2, 24 °C, A429) is 4.8 M⁻¹ s⁻¹. Besides, the “autoxidation rate of Fe(II) Vc H-NOX to ferric state (k4)” value in assay [5] (k4 = slope × KD(O2)) was 0.06 s^−1 and ~ 0.06 s^−1. Further, the Kd in assay [3] (read-out: KD for O2 of Ns H-NOX, measured using a high pressure cell) was 13000 µM. Moreover, the “autoxidation rate of Fe(II) Ns H-NOX” value in assay [6] was ~ 0.05 hr^−1 and 0.05 hr^−1.
As to nitric oxide [NO], in assay [1] (24 °C), the koff stood at 0.3 s⁻¹. The Kd was 0.00027 µM in assay [1], 0.054 µM in assay [2] (read-out: affinity of NO for sGC (KD)) and 0.00017 µM in assay [3] (read-out: KD(NO) of ferrous Ns H-NOX). For the same molecule, in assay [1] (setting [7]), the “k1 (second NO binding to 6c complex)” value was 2.5e+07 M⁻¹ s⁻¹. In addition, the “k-1 (dissociation of quaternary complex)” value in assay [1] (setting [7]) was 4500 s⁻¹. The “k2 (limiting rate of 5c heme-NO complex formation)” value in assay [1] (excess NO, hyperbolic fit of kobs versus [NO], 24 °C) is 720 s⁻¹. Moreover, the “koff of 5c Vc H-NOX-NO complex, fast phase” value came to 0.01 s⁻¹ in assay [1] (excess NO, 29% overall reaction) and 0.01 s⁻¹ in assay [1] (stoichiometric NO, 16% overall reaction). Further, the “koff of 5c Vc H-NOX-NO complex, slow phase” value in assay [1] (excess NO, 71% overall reaction) was 0.001 s⁻¹; in assay [1] (stoichiometric NO, 84% overall reaction), 0.001 s⁻¹. In addition, the “overall conversion rate of 6c to 5c Vc H-NOX-NO complex” value in assay [1] (stoichiometric NO (2.5 μM each), 24 °C, global analysis) is ~ 0.01 s^−1. The “k-2 (re-association of NO with 5c Vc H-NOX)” value in assay [1] (y-intercept of kobs versus low [NO]) was 1.9 s⁻¹.
